Measurements collected from several papers.
Compare with care: the assays were run in different laboratories.
Target: Myosin light chain kinase 2, skeletal/cardiac muscle (MYLK2, Homo sapiens, UniProt Q9H1R3)

| SMILES | read-out | technique | concentration | remaining binding |
| --- | --- | --- | --- | --- |
| CC1CCCN1c1nccc(-c2cnn3ncccc23)n1 (centres unmarked) | binding |  | 1 µM | 100% |
| Nc1ncc2c(n1)-c1c([nH]c3ccc(C#CC4CC4)cc13)CCCC2 | binding | competition with immobilised ligand | 1 µM | 100% |
| C[C@H]1CCN(c2nccc(-c3cnn4ncccc34)n2)C1 | binding |  | 1 µM | 79% |
| Cc1cnc(Nc2ccc(C(=O)N3CCC(N4CCCC4)CC3)cc2)nc1-c1cc2ccccc2s1 | binding | competition with immobilised ligand | 1 µM | 1.8% |
| CCC(=O)N[C@@H]1CC[C@H](C(=O)N(C)c2ccc(-c3nc4ccccc4o3)cc2)C1 | cell-free assay | competition with immobilised ligand | 1 µM | 79% |
| O=C(Nc1c[nH]nc1C(=O)NC1CCNCC1)c1cc(F)cc(F)c1 | binding | competition with immobilised ligand | 1 µM | 88% |
| c1cncc(-c2cccc(Nc3nccc(NC4CCCCC4)n3)c2)c1 | binding | competition with immobilised ligand | 10 µM | 70% |
| Cc1nc(C2CCN(C(=O)c3ccc(OC(F)(F)F)cc3N)CC2)c2ncc(N3CCN(C)CC3)cc2n1 | cell-free assay | competition with immobilised ligand | 1 µM | 87% |
| CNC(=O)[C@@H]1CC[C@@H](n2c(-c3ccc4cnccc4c3)nc3ccc(C(=O)NCc4cccc(C(N)=O)c4)cc32)C1 | binding | competition with immobilised ligand | 1 µM | 100% |
| O=C(c1ccc(Nc2nccc(-c3cc4ccccc4s3)n2)cc1)N1CCC(N2CCCC2)CC1 | binding | competition with immobilised ligand | 1 µM | 0.8% |
| CN(c1nccc(-c2cnn3ncccc23)n1)C1CC1 | binding |  | 1 µM | 100% |
| CC(=O)C1=C(C)N(c2cccc(C(F)(F)F)c2)C(=O)N[C@@H]1c1ccc(C#N)nc1 | cell-free assay | competition with immobilised ligand | 1 µM | 100% |
| O=C(NCCCN1CCOCC1)c1ccc(Nc2nccc(-c3cc4ccccc4s3)n2)cc1 | binding | competition with immobilised ligand | 1 µM | 9.1% |
| COc1ccnn2ncc(-c3ccnc(N(C)C)n3)c12 | binding |  | 1 µM | 96% |
| CNCc1ccccc1-c1csc([C@H](C)Nc2nc(C)nc3cc(OC)c(OC)cc23)c1 | cell-free assay | competition with immobilised ligand | 1 µM | 100% |
| C[C@@H](c1ccc(-n2cnc3c(N)ncnc32)cc1)N1CCc2nn(C)c(Cc3ccccc3)c2C1=O | binding | competition with immobilised ligand | 0.1 µM | 85% |
| N[C@@H]1CCN(c2nccc(-c3cnn4ncccc34)n2)C1 | binding |  | 1 µM | 98% |
| CCOC(=O)c1cc2cc(-c3cc(C(=O)NCc4ccc(C(=O)O)cc4)nn3C)ccc2[nH]1 | cell-free assay | competition with immobilised ligand | 0.1 µM | 89% |
| CN(C)c1ncc(F)c(-c2cnn3ncccc23)n1 | binding |  | 1 µM | 100% |
| Cc1cc(NC(=O)c2cccc(S(F)(F)(F)(F)F)c2)cc(-n2ccn3nc(-c4cccnc4)cc23)c1 | cell-free assay | competition with immobilised ligand | 1 µM | 100% |
